From ChEMBL document CHEMBL3085771, “Azetidinone-retinoid hybrids: synthesis and differentiative effects” (Eur J Med Chem, 2013) come the findings set out here.

Assay [1] concerns SH-SY5Y. Nature of the assay: Induction of cell differentiation in human SH-SY5Y cells assessed as neural-like differentiation at 10 uM after 6 days using beta3-tubulin and NF200 staining by microscopic analysis. The class given is functional, cell-based. In outline: (§1)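 SH-SY5Y grown on BME-coated glass coverslips at 1×10⁴ cells/cm², treated from 24 h for 6 days, medium changed every 48 h. Controls were untreated cells and RA 10 microM. Cells fixed in 4% PFA, immunostained overnight at 4 °C for βIII-tubulin and NF200, and counterstained with Hoechst. Imaged at 20×; immunoreactive area normalized to cell number, mean ± SD.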

Assay [2] deals with SH-SY5Y. The experiment in a line: Cytotoxicity against human SH-SY5Y cells assessed as doubling time at 10 uM after 24 to 96 hrs by trypan blue exclusion assay (reference value: 34.9 hrs). The class given is functional, cell-based.
Assay [3] in a line: Cytotoxicity against human SH-SY5Y cells assessed as doubling time at 10 uM after 24 to 72 hrs by trypan blue exclusion assay (reference value: 34.9 hrs). The class given is functional.
Assay [4] concerns SH-SY5Y. Nature of the assay: Cytotoxicity against human SH-SY5Y cells at 10 uM after 72 to 96 hrs by MTT assay. The class given is functional, cell-based. For orientation: Formazan colour is commonly taken as a measure of viable cells.
In assay [5] the test system is SH-SY5Y. The experiment in a line: Cytotoxicity against human SH-SY5Y cells at 10 uM after 48 hrs by MTT assay. The class given is functional, cell-based.
Assay [6] can be described thus: Cytotoxicity against human SH-SY5Y cells after 24 hrs by MTT assay.
Assay [7] concerns SH-SY5Y. The experiment in a line: Induction of cell differentiation in human SH-SY5Y cells assessed as neural-like differentiation at 7.5 uM after 6 days using beta3-tubulin and NF200 staining by microscopic analysis. The class given is functional, cell-based. In outline: as §1
Assay [8] has as its system SH-SY5Y. Nature of the assay: Cytotoxicity against human SH-SY5Y cells assessed as doubling time at 7.5 uM after 24 to 96 hrs by trypan blue exclusion assay (reference value: 34.9 hrs). The class given is functional, cell-based.
Assay [9] can be described thus: Cytotoxicity against human SH-SY5Y cells assessed as doubling time at 7.5 uM after 24 to 72 hrs by trypan blue exclusion assay (reference value: 34.9 hrs). The class given is functional.
Assay [10] has as its system SH-SY5Y. Nature of the assay: Cytotoxicity against human SH-SY5Y cells at 7.5 uM after 72 to 96 hrs by MTT assay. The class given is functional, cell-based.

Activity calls are given as the source filed them. No cut-off for these calls is given here.

Consider `CC1=C(/C=C/C(C)=C/C=C/C(C)=C/C(=O)O)C(C)(C)CCC1`, for which the outcome in the assay with SH-SY5Y [1] was Active.
As usually defined, the IC50 is the concentration that gives 50% inhibition. Higher therefore signals weaker potency. Regarding `CC1=C(/C=C/C(C)=C/CNC(=O)/C=C2/CC(=O)N2)C(C)(C)CCC1`, the result in the assay on SH-SY5Y [1], in the assay with SH-SY5Y [4] and in the assay on SH-SY5Y [5] was Active. For the same compound, the result with SH-SY5Y [2] was inactive. Besides, the Time in assay [3] is 39.78 h. Moreover, 38 µM corresponded to half-maximal inhibition in [6] (IC50).
As to `CC1=C(/C=C/C(C)=C\CNC(=O)/C=C2/CC(=O)N2)C(C)(C)CCC1`, the result in the assay with SH-SY5Y [1], in the assay on SH-SY5Y [4] and with SH-SY5Y [5] was Active. The result in the assay on SH-SY5Y [2] was inactive. Further, in [3], the Time came to 51.25 h. In assay [6], this compound gave an IC50 of 35 µM.
For the compound `CSN1C(=O)CC1CC/C=C/C(=O)Nc1ccccc1` (stereo not drawn), the outcome in the assay with SH-SY5Y [7] and with SH-SY5Y [8] was inactive. In addition, the Time in assay [9] turned out to be 39 h. Besides, the outcome with SH-SY5Y [10] was Active. For the same compound, inhibition in assay [6] was half-maximal at 10 µM (IC50).
